This is an account of results in the array DNA melting data of Ke et al. (doi:10.1101/2024.01.08.574731).

The nature of data set [1]: folding enthalpy; higher = less favourable; fluorescence melt of hairpins on a sequencing array, two-state fit. The following applies: sodium 0.088 M. The procedure, abridged:
(§1)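 On a sequenced MiSeq flow cell, library hairpins with annealed Cy3 and quencher oligos were imaged for Cy3 fluorescence in 2.5 °C steps up to 60 °C, in 50 mM Na-HEPES pH 8.0, 25 mM NaCl. Normalisation used pre-quench Cy3 and control constructs. Bootstrapped two-state fits gave melting temperature and folding enthalpy, combined by inverse variance across four replicates and with fitted temperatures raised by 9.35 °C to match UV melts.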

The nature of data set [2]: melting temperature; fluorescence melt of hairpins on a sequencing array, two-state fit, raised by 9.35 °C to match UV melts. The following applies: sodium 0.088 M. An outline of the steps:
as §1

Regarding GTCGACCGAAAGGTGGAC (((.(((....))).))), in data set [1], the folding enthalpy is -42.1 kcal/mol. Besides, in data set [2], the Tm worked out at 56.1 °C.

On to GTCGACCGAAAGGTTGAC (((.(((....))).))), for which the folding enthalpy in data set [1] was -34.8 kcal/mol. Further, the Tm in data set [2] turned out to be 62.2 °C.

Regarding GTCGACGAAAGTCCCGAC ((((((....)))..))), in data set [1], the folding enthalpy was -16.1 kcal/mol. The Tm in data set [2] was determined as 34 °C.

As to GTCGACGAAAGTCTCGAC ((((((....)))..))), the folding enthalpy in data set [1] is -18.3 kcal/mol. For the same sequence, the Tm in data set [2] amounted to 41.8 °C.

Regarding GTCGACGAAAGTCTGAC ((((((....))).))), in data set [1], the folding enthalpy is -21.8 kcal/mol. The Tm in data set [2] was 49.5 °C.

GTCGACGAAAGTCTTGAC ((((((....)))..))): the folding enthalpy in data set [1] was -15.4 kcal/mol. For the same sequence, in data set [2], the Tm amounted to 36.2 °C.

GTCGACGGAAACACCGAC ((((..(....)..)))): the folding enthalpy in data set [1] was -24.8 kcal/mol. Moreover, the Tm in data set [2] stood at 31.6 °C.

For GTCGACGGAAACATCGAC (((((.(....).))))), the folding enthalpy in data set [1] is -39.8 kcal/mol. In addition, in data set [2], the Tm came out at 46.3 °C.

On to GTCGACGGAAACGTTGGC (.(.(((....))).).), for which the folding enthalpy in data set [1] was -24.6 kcal/mol. Besides, the Tm in data set [2] came to 46.2 °C.

Take GTCGATCGAAAGATAGAC (((.(((....))).))): in data set [1], the folding enthalpy is -42.7 kcal/mol. Further, the Tm in data set [2] came out at 50.4 °C.

Turning to GTCGATGAAAATCGAC ((((((....)))))), the folding enthalpy in data set [1] is -39.4 kcal/mol. Besides, the Tm in data set [2] was 61.3 °C.

GTCGATGGAAACATCGAC (((((((....))))))): in data set [1], the folding enthalpy was -44.8 kcal/mol. Further, in data set [2], the Tm stood at 67.3 °C.

With GTCGATGGAAACATCGGC (.(((((....))))).), the folding enthalpy in data set [1] was -42.2 kcal/mol. The Tm in data set [2] came out at 56.1 °C.

As for GTCGATGGAAACATTGGC (.(.(((....))).).), the folding enthalpy in data set [1] is -29.2 kcal/mol. For the same sequence, the Tm in data set [2] was found to be 35.1 °C.

For the sequence GTCGATGGAAACGTCGAC (((((.(....).))))), the folding enthalpy in data set [1] is -37.6 kcal/mol. Moreover, the Tm in data set [2] was determined as 54.8 °C.

GTCGCACGAAAGTGGGAC (((.(((....))).))): the folding enthalpy in data set [1] is -38.5 kcal/mol. The Tm in data set [2] came to 67.4 °C.

In the case of GTCGCACGAAAGTGTGAC (((.(((....))).))), the folding enthalpy in data set [1] was -42.4 kcal/mol. For the same sequence, the Tm in data set [2] is 67.4 °C.

As for GTCGCCGAAAGGCGAGAC ((((((....)))..))), the folding enthalpy in data set [1] is -7.32 kcal/mol. The Tm in data set [2] stood at 51.8 °C.

Regarding GTCGCCGAAAGGCTCGAC ((((((....)))..))), the folding enthalpy in data set [1] is -13.2 kcal/mol. The Tm in data set [2] turned out to be 39.1 °C.

In the case of GTCGCGGGAAACCGTGGC (.(.(((....))).).), the folding enthalpy in data set [1] was -28.5 kcal/mol. The Tm in data set [2] turned out to be 50.3 °C.

Consider GTCGCTTCGAAAGAAGAC (((..(((....)))))), for which the folding enthalpy in data set [1] was -9.98 kcal/mol. In data set [2], the Tm came to 33.9 °C.

Take GTCGGACGAAAGTCGAC (((.(((....)))))): the folding enthalpy in data set [1] was -28 kcal/mol. The Tm in data set [2] stood at 56.9 °C.

GTCGGAGGAAACTCTGAC (((.(((....))).))): the folding enthalpy in data set [1] was -45.4 kcal/mol. Also, in data set [2], the Tm amounted to 50 °C.

With GTCGGATCGAAAGATGAC (((..(((....)))))), the folding enthalpy in data set [1] is -16.7 kcal/mol. In addition, in data set [2], the Tm stood at 31.7 °C.

Regarding GTCGGCGAAAGCCCTGAC ((((((....)))..))), in data set [1], the folding enthalpy was -10.4 kcal/mol. Also, in data set [2], the Tm was 35.6 °C.

GTCGGCGAAAGCCGAGAC ((((((....)))..))): the folding enthalpy in data set [1] is -7.78 kcal/mol. Besides, the Tm in data set [2] worked out at 55.6 °C.

Regarding GTCGGCGAAAGCCTGGAC ((((((....)))..))), the folding enthalpy in data set [1] is -15.2 kcal/mol. Further, the Tm in data set [2] came to 45 °C.

With GTCGGCTCGAAAGAGGAC (((..(((....)))))), in data set [1], the folding enthalpy is -16 kcal/mol. For the same sequence, in data set [2], the Tm was 32.2 °C.

GTCGGGACGAAAGTCGAC (((..(((....)))))): the folding enthalpy in data set [1] was -18.9 kcal/mol. In addition, in data set [2], the Tm is 47.5 °C.

With GTCGGGCGAAAGCCGAC (((.(((....)))))), the folding enthalpy in data set [1] is -23 kcal/mol. In addition, the Tm in data set [2] is 68.6 °C.

GTCGGGGCGAAAGCCGAC (((..(((....)))))): the folding enthalpy in data set [1] was -17.2 kcal/mol. Besides, the Tm in data set [2] is 56.9 °C.

GTCGGGGGAAACCCTGAC (((.(((....))).))): the folding enthalpy in data set [1] is -53.6 kcal/mol. For the same sequence, the Tm in data set [2] was 53.4 °C.

For the sequence GTCGGGGGAAACTCCGGC (.(((.(....).))).), the folding enthalpy in data set [1] was -29.9 kcal/mol. The Tm in data set [2] is 47.2 °C.

Take GTCGGTCGAAAGACAGAC (((.(((....))).))): the folding enthalpy in data set [1] was -37.8 kcal/mol. Further, the Tm in data set [2] was found to be 57.8 °C.

As for GTCGGTCGAAAGACGGAC (((.(((....))).))), in data set [1], the folding enthalpy is -34.8 kcal/mol. In addition, the Tm in data set [2] turned out to be 59.1 °C.

As for GTCGGTGGAAACATCGAC ((((.((....)).)))), the folding enthalpy in data set [1] is -45.1 kcal/mol. Further, the Tm in data set [2] stood at 53.9 °C.
